Data: ChEMBL document CHEMBL1800010, “Design, synthesis, and pharmacological activity of nonallergenic pyrazolone-type antipyretic analgesics” (J Med Chem, 2010)
Calls of active or inactive are those of the source.

Key:
Cavia porcellus = species: Cavia porcellus; test: Antigenicity in guinea pig assessed as erythema in abdomen id measured after 24 hrs by skin reaction assay; details: in vivo, other
Rattus norvegicus [1] = test: Drug excretion in rat urine assessed as norantipyrine formation at 100 mg/kg, po measured after 24 hrs by HPLC analysis; details: in vivo, BLD = below limit of detection
Rattus norvegicus [2] = species: Rattus norvegicus; test: Antipyretic activity against IL-1beta-induced hyperthermia in rat assessed as change in rectal temperature measured after 2 hrs; type: functional, organism-based
Procedure, shortened: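 Rats fitted with a guide cannula into the lateral ventricle. Fever induced by icv IL-1β (200 units/rat) in PBS pH 7.5. Compound given orally immediately after IL-1β at 10-100 mg/kg. Rectal temperature read by thermoelectric probe at 7 cm depth, after 3 days of adaptation, at 2 h intervals. ΔT_rec = T − T₀. Mean ± SEM, four rats.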

Rattus norvegicus [3] = test: Antinociceptive activity in rat assessed as suppression of carrageenan-induced nociception in right hind paw at 100 mg/kg, po measured after 1 hr; type: functional, organism-based; parameters: dose 100 mg/kg
Procedure, shortened: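 Randall–Selitto paw pressure test in rats. Hyperalgesia induced by intraplantar injection of 0.1 mL carrageenin (10 mg/mL) into the right hindpaw, with oral dosing immediately afterward. Pressure rose at 16 g/s to squeak or struggle, cutoff 250 g. Baseline was the mean of the last four stable of 6-8 readings. Results given as % of baseline threshold, mean ± SEM, n=4.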

Liver microsomes [4] = test: Metabolic stability in rat liver microsomes assessed as norantipyrine formation per mg of protein after 20 mins by HPLC analysis; type: ADME, Microsome
Procedure, shortened: (§1)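 Rat liver microsomes prepared by 9000g then 105000g centrifugation in 1.15% KCl, protein by Lowry. Incubation: 2 μmol substrate, 10 μmol NADPH, Na2S2O5 and microsomes (2-2.5 mg protein) in 2 mL 0.1 M K/Na phosphate, pH 7.4, 37 °C, 20 min. Stopped with TCA. Metabolites measured by C18 HPLC at 254 nm against authentic standards.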

Rattus norvegicus [5] = test: Drug excretion in rat urine assessed as norantipyrine formation at 100 mg/kg, po measured after 24 hrs by HPLC analysis; type: ADME, organism-based; parameters: dose 100 mg/kg, route oral; details: in vivo
Procedure, shortened: (§2)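 Single oral dose of 100 mg/kg to rats, with urine collected for 24 h. 1 mL urine was incubated with β-glucuronidase/sulphatase and Na2S2O5 in 0.1 M acetate, pH 4.5, at 37 °C for 24 h. Phenacetin internal standard added, then chloroform/methanol 9:1 extraction. Analyzed by C18 HPLC (acetate pH 6.6/acetonitrile 85:15, 254 nm) against authentic standards. Mean ± SEM, n=4.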

Rattus norvegicus [6] = test: Antipyretic activity against IL-1beta-induced hyperthermia in rat assessed as change in rectal temperature at 50 mg/kg, po measured after 2 hrs
Rattus norvegicus [7] = test: Drug excretion in rat urine assessed as hydroxymethylpyrine formation at 100 mg/kg, po measured after 24 hrs by HPLC analysis; type: ADME, organism-based; parameters: dose 100 mg/kg, route oral; details: in vivo
Procedure, shortened: as §2

Rattus norvegicus [8] = test: Antinociceptive activity in rat assessed as suppression of carrageenan-induced nociception in right hind paw at 2 mg/kg, po measured after 1 hr; type: functional, organism-based; parameters: dose 2 mg/kg
Procedure, shortened: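 Rat Randall-Selitto paw pressure test. Hyperalgesia induced by intraplantar injection of 0.1 mL carrageenin (10 mg/mL) into the right hindpaw. Drug given orally immediately after. Pressure applied at 16 g/s with a 250 g cutoff; threshold taken at squeaking/struggling. Baseline is the mean of the last four stable readings. Expressed as % of control threshold; mean ± SEM, n=4 rats.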

Liver microsomes [9] = test: Metabolic stability in rat liver microsomes assessed as increase in […] products after 20 mins by HPLC analysis; type: ADME, Microsome
Procedure, shortened: as §1

Rattus norvegicus [10] = test: Drug excretion in rat urine assessed as hydroxyantipyrine formation at 100 mg/kg, po measured after 24 hrs by HPLC analysis; type: ADME, organism-based; parameters: dose 100 mg/kg, route oral; details: in vivo
Procedure, shortened: as §2

Rattus norvegicus [11] = test: Antipyretic activity against IL-1beta-induced hyperthermia in rat assessed as change in rectal temperature at 100 mg/kg, po measured after 2 hrs
Liver microsomes [12] = test: Metabolic stability in rat liver microsomes assessed as hydroxyantipyrine formation per mg of protein after 20 mins by HPLC analysis; type: ADME, Microsome
Procedure, shortened: as §1

[13] = Drug excretion in rat urine at 100 mg/kg, po measured after 24 hrs by HPLC analysis; type: ADME, organism-based; parameters: dose 100 mg/kg, route oral; details: read-out: Activity
Procedure, shortened: as §2

Liver microsomes [14] = test: Metabolic stability in rat liver microsomes assessed as hydroxymethylpyrine formation per mg of protein after 20 mins by HPLC analysis; type: ADME, Microsome
Procedure, shortened: as §1

Row | SMILES | Activity (Cavia porcellus) | Activity (Rattus norvegicus [1]) | Activity (Rattus norvegicus [2]) | Activity (Rattus norvegicus [3]) | Activity (Liver microsomes [4]) | Activity (Rattus norvegicus [5]; BLD = below limit of detection) | Activity (Rattus norvegicus [6]) | Activity (Rattus norvegicus [7]; BLD = below limit of detection) | Activity (Rattus norvegicus [8]) | Stability (Liver microsomes [9]) | Activity (Rattus norvegicus [10]) | Activity (Rattus norvegicus [11]) | Activity (Liver microsomes [12]) | dose excreted at 24 h [13] | Activity (Liver microsomes [14]) | Activity (Rattus norvegicus [5]) | Activity (Rattus norvegicus [7])
1 | Cc1cc(=O)n(-c2ccccc2)n1C(C)(C)C | Non-toxic | BLD | Dose-dependent effect | Active | < 0.1 nmol | BLD | Active | BLD |  |  |  |  |  |  |  |  | 
2 | COc1ccc2c(c1)c(CC(=O)O)c(C)n2C(=O)c1ccc(Cl)cc1 |  |  |  |  |  |  |  |  | Active |  |  |  |  |  |  |  | 
3 | Cc1cc(=O)n(-c2ccccc2)n1-c1ccccc1 | Non-toxic | BLD | Dose-dependent effect | Active | < 0.1 nmol | BLD | Active | BLD |  |  |  |  |  |  |  |  | 
4 | Cc1cc(=O)n(-c2ccccc2)n1CC(F)(F)F | Non-toxic | BLD | Dose-dependent effect | Active | < 0.1 nmol | BLD | Active | BLD |  |  |  |  |  |  |  |  | 
5 | Cc1cc(=O)n(-c2ccccc2)n1C [ANTIPYRINE] | Toxic |  |  | Active | 27 nmol |  |  |  |  | Unstable | 2% | Active | 40 nmol | 2% | 40 nmol | 2% | 2%
6 | Cc1cccc(Nc2ccccc2C(=O)O)c1C |  |  |  |  |  |  |  |  |  |  |  | Active |  |  |  |  | 
